Most compounds without a hit are left out; they make up all but 1.8% or so of the library.
TLR4-MyD88 BLA: inhibitors of human TLR4-MyD88 binding; O00206+Q99836; HeLa CL3-4 TLR4/MyD88 BLA complementation, FRET ratio; inhibition, % at 8.4 µM; hit rate 0.18% among 200,000; AID 861; in the data active = inhibition above about 25%;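 note: 0% = vehicle and 100% = reference inhibitor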
TLR9-MyD88 block: TLR9-MyD88 interaction inhibition; CHO BLA complementation TLR9-MyD88, CCF4 FRET ratio; inhibition, % at 4.98 µM; hit rate 0.21% among 340,000; AID 504734;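 active = inhibition above the mean over all tested compounds plus 3 SD, cut at about 21% in these data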;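 note: 0% = DMSO only wells and 100% = clavulanate BLA inhibitor control wells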
MC4R antagonist: antagonists of human melanocortin 4 receptor (MC4R); P32245; MC4R-expressing cells, MTII-stimulated cAMP, LANCE TR-FRET; inhibition, % at 6.5 µM; hit rate 0.48% among 360,000; AID 540295;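 active = inhibition above its plate's cutoff, the mean of tested wells on that plate plus 3 SD, cut at about 29% in these data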;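 note: 0% = Melanotan II alone and 100% = Melanotan II plus saturating MCL0020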
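material = U2OS cells stably expressing human melanocortin 4 receptor (MC4R) | also added = Melanotan II challenge | dosing = single nominal compound dose of 6.5 µM | detection = TR-FRET with Eu-cAMP and labeled anti-cAMP, 671 nm | replication = singlicate | timing = compound 30 min, challenge 1 h, detection 1 h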
NOD2-RIPK2 inh: inhibitors of human NOD2-RIPK2 interaction. O43353. CHO BLA complementation NOD2-RIPK2, CCF4 ratio. inhibition, % at 4.98 µM. hit rate 0.38% among 360,000. AID 624267; in the data active = inhibition above about 21%;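 note: 0% = vehicle only and 100% = reference blocker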
Target sequence (O43353 whole entry, looked up): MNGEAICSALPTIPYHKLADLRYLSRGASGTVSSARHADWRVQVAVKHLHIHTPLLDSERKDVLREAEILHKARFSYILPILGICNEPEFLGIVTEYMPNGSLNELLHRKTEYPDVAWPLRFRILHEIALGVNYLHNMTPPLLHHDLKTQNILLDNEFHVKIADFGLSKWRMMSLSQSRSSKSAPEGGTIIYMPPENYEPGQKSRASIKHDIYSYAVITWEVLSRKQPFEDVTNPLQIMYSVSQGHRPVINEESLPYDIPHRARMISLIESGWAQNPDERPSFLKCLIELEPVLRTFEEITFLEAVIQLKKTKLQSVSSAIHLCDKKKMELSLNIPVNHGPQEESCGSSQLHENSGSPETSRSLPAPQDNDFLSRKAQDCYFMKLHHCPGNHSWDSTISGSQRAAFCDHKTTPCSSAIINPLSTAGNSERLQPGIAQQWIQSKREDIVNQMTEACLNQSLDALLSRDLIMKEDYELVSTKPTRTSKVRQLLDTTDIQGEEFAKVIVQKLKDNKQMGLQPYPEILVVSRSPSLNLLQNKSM
MC4R barr agon: agonists of human melanocortin 4 receptor (MC4R) beta-arrestin | P32245 | U2OS MC4R beta-arrestin complementation, luminescence; percent of melanotan II response, DMSO zero | activation, % at 8.9 µM | hit rate 0.98% among 360,000;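 active = activation above a per-plate cutoff, the mean activation of sample wells on that plate plus 3 SD, cut at about 8% in these data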
MC4R barr conf: human MC4R beta-arrestin agonism confirmation. shares compounds with MC4R barr agon. U2OS MC4R beta-arrestin recruitment, luminescence; scaled DMSO 0%, Melanotan II 100%. activation, % at 8.9 µM. hit rate 31% among 2,400. AID 602192;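 active = mean activation across replicates above the hit cutoff set in the earlier primary screen, cut at about 8% in these data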
MOR-DOR barr ag: activates mu-delta opioid heterodimer, MC4R agonist counter-screen; shares compounds with MC4R barr agon; U2OS PathHunter beta-arrestin, beta-gal luminescence; percent of deltorphin B response, DMSO zero; activation, % at 9.2 µM; hit rate 5.8% among 2,400; AID 602194;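 active = mean activation across replicates exceeds the hit threshold derived in the earlier primary screen, cut at about 18% in these data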;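 note: 100% = deltorphin B at 0.9 µM final and 0% = DMSO alone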
Active calls of the source: *.

How did O=[N+]([O-])c1cc(S(=O)(=O)N2CCCC2)ccc1N/N=C/c1cccs1 do in these assays?
TLR4-MyD88 BLA: -10; TLR9-MyD88 block: -15; MC4R antagonist: -7; NOD2-RIPK2 inh: -9; MC4R barr agon: 20*; MC4R barr conf: 2; MOR-DOR barr ag: 4

Results for O=C(COC(=O)/C=C/c1ccccc1)NC(=O)NC1CCCCC1 ?
TLR9-MyD88 block: 2; MC4R antagonist: 2; NOD2-RIPK2 inh: -8; MC4R barr agon: 6

What do the screens show for `COC(=O)c1cn(CCOc2ccc(C)cc2)c2ccccc12`?
TLR4-MyD88 BLA: 10; TLR9-MyD88 block: 3; MC4R antagonist: 2; NOD2-RIPK2 inh: 4; MC4R barr agon: 6

What do the screens show for `CCC(=O)N1Cc2cc(C(=O)N(C)C)nc(-c3cccc(-c4cncnc4)c3)c2[C@@H]1CCO`?
NOD2-RIPK2 inh: -9

Results for COc1ccc2cc(-c3cc(C(=O)OCC(=O)Nc4c(C)n(C)n(-c5ccccc5)c4=O)c4ccccc4n3)ccc2c1 ?
TLR4-MyD88 BLA: 5; TLR9-MyD88 block: 4; MC4R antagonist: 0; NOD2-RIPK2 inh: -3; MC4R barr agon: 21*; MC4R barr conf: 5; MOR-DOR barr ag: 3

How did CCN(CC)S(=O)(=O)c1ccc(N2CCCCC2)c(NC(=O)/C(C#N)=C/c2ccc(OC)cc2)c1 do in these assays?
TLR4-MyD88 BLA: 3; TLR9-MyD88 block: -6; MC4R antagonist: 6; NOD2-RIPK2 inh: -8; MC4R barr agon: -1

What do the screens show for `C=CCC[C@@H](Cc1ccc(F)cc1)C(=O)OC[C@@H](Cc1c[nH]c2ccccc12)NC(=O)[C@H](CC=C)CC(=O)N[C@H](CO)Cc1ccccc1`?
TLR9-MyD88 block: -7; MC4R antagonist: 15; NOD2-RIPK2 inh: 0; MC4R barr agon: 10*; MC4R barr conf: 5; MOR-DOR barr ag: 5

What do the screens show for `Cc1ccc(S(=O)(=O)N(C)Cc2ccc(C(=O)N/N=C/c3ccc(OC(F)F)cc3)cc2)cc1`?
TLR4-MyD88 BLA: 4; TLR9-MyD88 block: -7; MC4R antagonist: -1; NOD2-RIPK2 inh: -19; MC4R barr agon: 25*; MC4R barr conf: 3; MOR-DOR barr ag: 12

How did CCOC(=O)C(=CNc1ccc2c(c1)nnn2-c1ccc(Cl)cc1)C(=O)OCC do in these assays?
TLR4-MyD88 BLA: -13; TLR9-MyD88 block: -12; MC4R antagonist: 11; NOD2-RIPK2 inh: -9; MC4R barr agon: 22*; MC4R barr conf: 23*; MOR-DOR barr ag: 4

How did Cc1ccc(Cl)cc1NC(=O)c1ccccc1OCC(=O)Nc1ccc(Cl)cc1 do in these assays?
TLR4-MyD88 BLA: 2; TLR9-MyD88 block: 0; MC4R antagonist: 23; NOD2-RIPK2 inh: 5; MC4R barr agon: 15*; MC4R barr conf: 8.2*; MOR-DOR barr ag: 8

Results for O=C(CSc1ncnc2c1cnn2-c1ccccc1)Nc1ccccc1 ?
TLR4-MyD88 BLA: -1; TLR9-MyD88 block: -6; MC4R antagonist: 14; NOD2-RIPK2 inh: 5; MC4R barr agon: 18*; MC4R barr conf: 5; MOR-DOR barr ag: 5

How did O=C(COc1ccccc1)Nc1nnc(COc2ccccc2)s1 do in these assays?
TLR9-MyD88 block: -7; MC4R antagonist: 2; NOD2-RIPK2 inh: 10; MC4R barr agon: 9.9*; MC4R barr conf: -5; MOR-DOR barr ag: 3

How did O=C(COC(=O)C1CCN(c2ccc(C(F)(F)F)cn2)CC1)Nc1cccc(F)c1 do in these assays?
TLR9-MyD88 block: 8; MC4R antagonist: 8; NOD2-RIPK2 inh: 6; MC4R barr agon: 13*; MC4R barr conf: -2; MOR-DOR barr ag: 6

Results for Fc1ccc(-c2nnc(SCc3cccnc3)o2)cc1 ?
TLR4-MyD88 BLA: -11; MC4R antagonist: 19; NOD2-RIPK2 inh: -7; MC4R barr agon: -1

Results for Cc1ccc(NC(=O)COC(=O)c2ccccc2Nc2ccccc2)cc1 ?
TLR4-MyD88 BLA: 5; TLR9-MyD88 block: 0; MC4R antagonist: -6; NOD2-RIPK2 inh: 4; MC4R barr agon: 13*; MC4R barr conf: 3; MOR-DOR barr ag: 5

Results for CCOc1ccccc1C(=O)NCC(=O)NCCSc1ccc(Br)cc1 ?
TLR9-MyD88 block: -3; MC4R antagonist: -2; NOD2-RIPK2 inh: -3; MC4R barr agon: 15*; MC4R barr conf: 2; MOR-DOR barr ag: 5

How did CC1CN(C)CCC1OC(=O)c1ccccc1 (centres undefined) do in these assays?
TLR9-MyD88 block: 2; MC4R antagonist: 0; NOD2-RIPK2 inh: -5; MC4R barr agon: 0

How did Cc1cc(C)n(S(=O)(=O)c2cc(C(=O)O)c(Cl)cc2Cl)n1 do in these assays?
TLR4-MyD88 BLA: 6; TLR9-MyD88 block: -10; MC4R antagonist: 1; NOD2-RIPK2 inh: -5; MC4R barr agon: 0

How did CCOC(=O)c1c(NC(=O)COC(=O)c2nccnc2N)sc2c1CCC2 do in these assays?
TLR9-MyD88 block: 3; MC4R antagonist: -4; NOD2-RIPK2 inh: -3; MC4R barr agon: 16*; MC4R barr conf: 5; MOR-DOR barr ag: 6

Results for COc1ccc(CCNC(=O)c2c(O)c3c([nH]c2=O)CCCC3)cc1 ?
TLR4-MyD88 BLA: 0; TLR9-MyD88 block: 9; MC4R antagonist: 16; NOD2-RIPK2 inh: -14; MC4R barr agon: 10*; MC4R barr conf: 8.6*; MOR-DOR barr ag: 5

How did CN(C(=O)COC(=O)c1cccc(S(=O)(=O)N2CCCCC2)c1)C1CCS(=O)(=O)C1 (centres undefined) do in these assays?
TLR9-MyD88 block: 5; MC4R antagonist: -7; NOD2-RIPK2 inh: -8; MC4R barr agon: -1

What do the screens show for `CN(C)C=Nc1nonc1-c1ccccc1`?
TLR9-MyD88 block: -9; MC4R antagonist: 17; NOD2-RIPK2 inh: 0; MC4R barr agon: -1

What do the screens show for `COc1cccc(C(c2nnnn2C(C)(C)C)N2CCN(C/C=C/c3ccccc3)CC2)c1OC` (centres undefined)?
NOD2-RIPK2 inh: -2

What do the screens show for `O=C(CSc1nc2ccccc2o1)N/N=C/c1ccco1`?
TLR9-MyD88 block: 1; MC4R antagonist: 3; NOD2-RIPK2 inh: 8; MC4R barr agon: -1

Results for COC(=O)C1=C(C)N(Cc2cccnc2)C(=O)/C1=C\c1sccc1C ?
TLR4-MyD88 BLA: -6; TLR9-MyD88 block: -5; MC4R antagonist: -5; NOD2-RIPK2 inh: 2; MC4R barr agon: -3

How did O=C(Nc1ccccc1)Nc1ccc2ccccc2c1 do in these assays?
TLR9-MyD88 block: -7; MC4R antagonist: 9; NOD2-RIPK2 inh: 9; MC4R barr agon: 2

Results for O=C(COC(=O)c1ccc2ncsc2c1)Nc1cc([N+](=O)[O-])ccc1Cl ?
TLR9-MyD88 block: -10; MC4R antagonist: 1; NOD2-RIPK2 inh: -5; MC4R barr agon: 23*; MC4R barr conf: 8; MOR-DOR barr ag: 13
